# Compound activity from PubChem BioAssay.
# Beta cell apopt = inhibitors of cytokine-induced beta cell apoptosis, primary screen, luminescence | actives 0.8% (n = 300,000) | AID 435005, 2010 | protection from apoptosis, % (concentration not given with the values) | INS-1E cytokine-induced death, ATP luminescence, 48 h; percent of positive-control rescue, neutral wells zero;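 active = Every replicate reaches about 75%, or at least half do and their mean reaches it too, limit read from the data; inconclusive = At least half of replicates reach the limit but their mean does not; inactive = Under half of replicates reach the limit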;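 note: 0% = cytokine-treated negative control wells and 100% = positive control rescue; higher means more ATP so stronger rescue from cytokine killing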
# Mdm2 MdmX PPI = inhibitors of human Mdm2-MdmX association, primary screen, cell-based, luminescence, split luciferase, SaOS-2, uHTS; AID 485346, 2010; Protein Mdm4 (Homo sapiens) + E3 ubiquitin-protein ligase Mdm2 (Homo sapiens), …; actives 3% (n = 330,000); inhibition, % at 8 µM; SaOS-2 split-luciferase Mdm2/MdmX complementation;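 active = inhibition of at least 50% at 8 µM in the primary screen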
# Target sequence (O15151 whole entry, looked up): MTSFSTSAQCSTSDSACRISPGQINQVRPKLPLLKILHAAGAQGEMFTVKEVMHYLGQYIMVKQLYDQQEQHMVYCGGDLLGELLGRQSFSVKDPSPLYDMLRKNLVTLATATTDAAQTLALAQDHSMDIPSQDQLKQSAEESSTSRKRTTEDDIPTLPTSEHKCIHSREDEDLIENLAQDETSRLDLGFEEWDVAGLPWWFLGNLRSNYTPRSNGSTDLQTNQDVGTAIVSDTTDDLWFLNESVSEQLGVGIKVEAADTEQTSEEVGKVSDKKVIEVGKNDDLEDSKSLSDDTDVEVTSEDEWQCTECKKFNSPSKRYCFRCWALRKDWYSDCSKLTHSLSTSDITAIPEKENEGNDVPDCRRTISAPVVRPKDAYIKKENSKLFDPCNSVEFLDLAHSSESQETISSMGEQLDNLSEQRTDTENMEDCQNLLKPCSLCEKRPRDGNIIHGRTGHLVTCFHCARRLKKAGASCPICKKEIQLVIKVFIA
# Target sequence (Q00987 whole entry, looked up): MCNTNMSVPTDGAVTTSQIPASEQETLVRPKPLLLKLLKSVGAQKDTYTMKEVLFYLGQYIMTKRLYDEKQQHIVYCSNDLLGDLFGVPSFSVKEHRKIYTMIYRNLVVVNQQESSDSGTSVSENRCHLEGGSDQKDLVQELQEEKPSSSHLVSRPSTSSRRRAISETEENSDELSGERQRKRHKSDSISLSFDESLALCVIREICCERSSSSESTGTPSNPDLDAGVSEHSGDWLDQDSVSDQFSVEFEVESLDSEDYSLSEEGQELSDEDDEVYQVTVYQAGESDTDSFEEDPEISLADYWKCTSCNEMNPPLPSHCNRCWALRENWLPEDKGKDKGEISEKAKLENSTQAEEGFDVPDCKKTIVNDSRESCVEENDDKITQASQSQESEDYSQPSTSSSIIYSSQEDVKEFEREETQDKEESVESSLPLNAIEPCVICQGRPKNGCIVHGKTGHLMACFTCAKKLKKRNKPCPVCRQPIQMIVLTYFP
# CSC inhib = cancer stem cell viability inhibitors, primary screen, luminescence; cancer stem cell-like cells viability; inhibition, % at 7.5 µM; actives 1.1% (n = 300,000); in the data active = inhibition above about 75%; inconclusive = no clear call, values can overlap the other calls; tested in HMLE shEcad cells
# L major viab = Leishmania major promastigote growth inhibition, primary screen; AID 1063, 2008; actives 9% (n = 200,000); inhibition, % at 10 µM; Leishmania major promastigotes, resazurin fluorescence viability; in the data active = inhibition above about 50%;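 note: promastigotes grown with compound for 44 hours at 28 °C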
# SKKanGAS inh = S. pyogenes SKKanGAS growth inhibitors in kanamycin, primary screen, streptokinase expression inhibitor project, SKKanGAS strain, BacTiter-Glo luminescence | 6 h | inhibition, % at 7.5 µM | actives 1.3% (n = 300,000) | AID 1662, 2009;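 active = mean replicate score, as percent of positive control median, at least 50; inconclusive = mean below 50 but one replicate at or above 50; inactive = mean and every replicate below 50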;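 note: strain carries kanamycin resistance gene driven by streptokinase promoter and grows in 40 µg/ml kanamycin; loss of luminescence reflects streptokinase promoter inhibition or plain growth inhibition; 0% = median of DMSO wells and 100% = positive control at its reference dose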
# T cruzi inh = inhibitors of intracellular T. cruzi growth, primary screen, luminescence, NIH3T3 host cells. inhibition, % (no concentration beside the values). actives 1.4% (n = 300,000). T. cruzi beta-gal in NIH3T3, 90 h. AID 1885, 2009;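 active = mean inhibition across valid replicates above about 55%, limit read from the data; inconclusive = mean below that limit but half or more replicates reach it; inactive = mean below it, under half of replicates reach it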;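 note: signal also drops with host cell toxicity which is not excluded here; 0% = plate median of DMSO wells and 100% = zero luminescence signal; higher percent means less beta-gal luminescence so fewer parasites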
#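 assay system = mouse NIH/3T3 fibroblasts infected with β-gal-expressing T. cruzi Tulahuen C4 | input = 5,000 NIH/3T3 host cells per well | buffer or medium = DMEM plus 2% FBS | timing = 3 h host attachment, then at least 90 h co-culture | measured by = GalScreen luminescence, 60 min | evaluation = luminescence reflecting intracellular parasite burden, expressed as percent inhibition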
# The depositor's hits bear a star; u = inconclusive; x = no result given. In the library only some 9.4% were active in any assay of this set; here they are far more common.
SMILES,Beta cell apopt,Mdm2 MdmX PPI,CSC inhib,L major viab,SKKanGAS inh,T cruzi inh
Cc1ccc(NC(=S)NCC2CCCO2)cc1C (stereo not given),-1,8,4,-6,5,-17
Cc1ccccc1CN1C(=O)c2ccccc2S1(=O)=O,-3,28,x,x,-7,-13
CCOc1ccc(C(C(=O)NC2CCCCC2)N(CCOC)C(=O)c2snc(C(N)=O)c2N)cc1 (stereo not given),-4,7,1,x,-3,2
CCc1nn2c(=O)cc(CSCC(=O)Nc3ccccc3Cl)nc2s1,x,11,x,x,-1,-7
COC(=O)[C@@]1(Cc2ccc(F)cc2)[C@H]2c3cc(C(=O)N4CCCC4)n(CCc4c[nH]c5ccc(OC)cc45)c3C[C@H]2CN1C(=O)c1ccccc1,1,44,-5,79*,33,35
Cc1ccc(C)c(OCC(=O)Nc2ccc(S(=O)(=O)Nc3ncccn3)cc2)c1,x,-2,-5,x,16,-17
CCOCCc1nnc(NC(=O)CS(=O)(=O)Cc2ccccc2)s1,1,8,-7,x,2,5
c1ccc(N2CCN(c3ccccc3)C2c2ccncc2)cc1,3,-15,0,82*,5,10
COc1ccc(C)cc1NC(=O)CCC(=O)Nc1nnc(C2CCCCC2)s1,-4,3,-5,x,-2,8
CC(=O)N1N=C(c2ccco2)CC1c1ccc(Cl)o1 (stereo not given),-2,6,0,x,1,-3
CC1CN(Cc2cn(C)nc2-c2ccc(Oc3ccccc3)cc2)CCN1C (stereo not given),6,19,16,49,0,16
COc1ccc2c(c1OC)C(=O)OC2n1c(O)c(N=NC(C)=O)c2ccccc21 (stereo not given),-10,-11,-11,x,-5,1
COC(=O)c1ccc(NC(=O)CN(Cc2ccc(Cl)cc2)S(C)(=O)=O)cc1,-2,5,7,100*,1,-2
Cc1cc(C)c(S(=O)(=O)/N=C2/C=C(SCC(=O)O)C(=O)c3ccccc32)cc1C,x,36,x,100*,x,x
CCN(CC)S(=O)(=O)c1cc(NS(=O)(=O)c2ccccc2)ccc1C,-1,-12,4,52*,-8,-14
CC(C)(C)N(CC(=O)NC1CCCCC1)C(=O)CS(=O)CC(=O)Nc1ccc(F)cc1 (stereo not given),7,15,-11,x,6,-4
CCOC(=O)c1ccc(NC(=O)CSC(=S)N2CCOCC2)cc1,-2,44,14,97*,-2,11
Cc1ccccc1C(=O)N1CCN(c2ccc(NC(=S)NC(=O)c3ccco3)cc2)CC1,-2,39,3,x,8,13
O=C(c1ccccc1F)N1CCC(N2CCCCCC2)CC1,-1,-5,-3,73*,-2,19
CC(=O)Nc1ccc(S(=O)(=O)c2ccc([N+](=O)[O-])cc2)cc1,3,3,12,x,5,70*
COc1ccc(Cl)cc1C(=O)NCC(C)C,3,10,11,-2,1,-1
COCCNC(=O)c1c[nH]c2ccc(S(=O)(=O)N3CCc4ccccc43)cc2c1=O,-17,21,84*,2,-9,20
COc1ccc(C2=NN(C(=S)Nc3ccccc3)C(c3ccccc3)C2)cc1 (stereo not given),15,8,4,96*,1,23
O=C(NC1CCCCC1)C(c1ccc(Cl)cc1)N(C(=O)c1ccccn1)c1cccnc1 (stereo not given),-9,-6,-16,-1,1,-3
Cc1ccc(CC(=O)O/N=C(\N)c2cccc([N+](=O)[O-])c2)cc1,-4,-23,-6,80*,-3,29
SMILES,Beta cell apopt,Mdm2 MdmX PPI,CSC inhib,L major viab,SKKanGAS inh,T cruzi inh
Cc1cc(C)c(OCCCCN2CCNCC2)c(C)c1,1,-25,82*,x,3,10
CCOc1ccc(C(=O)OC2CCN(C)CC2)cc1,x,-5,60,100*,-2,37
Cc1ccc(-c2cc(-c3ccccc3)nc(N(C)N)n2)cc1,1,25,19,x,68*,-2
Cc1cc([N+](=O)[O-])nn1CCCC(=O)Nc1cccc(Cl)c1Cl,1,16,3,-1,3,2
COc1ccc(CNC(=O)Cn2cccc2C(=O)c2ccccc2)cc1,-3,-7,-5,x,-9,1
Cc1ccc(N(C)S(=O)(=O)c2cccc(C(=O)Nc3nc4ccccc4[nH]3)c2)cc1,38,49,u,90*,u,21
Cc1ccccc1N=Nc1ccc(O)c2ncccc12,99*,x,99*,100*,105*,42
COc1ccc(OCC(=O)NCCc2c[nH]c3ccccc23)cc1,-3,7,16,64*,-10,0
O=C(Nc1nc2cc3c(cc2s1)OCCO3)c1cccc(N2C(=O)CCC2=O)c1,-3,27,-8,55*,21,3
COc1cc(OC)cc(C(=O)NCC2CCCN(Cc3cccc(C(C)=O)c3)C2)c1 (stereo not given),-1,8,8,x,-2,43
Cc1ccccc1SCC(=O)Nc1cc(C(F)(F)F)ccc1N1CCOCC1,3,27,26,x,-2,65*
CC1=CC=CC2=NC(=O)CC(C)(C(=O)N(CC(=O)NC3CCCC3)c3ccccc3C)N12 (stereo not given),-2,7,-1,80*,-6,-10
COC(=O)c1cc(OC)c(OC)cc1NC(=S)N1CCC(C(N)=O)CC1,-3,-6,-5,-6,-1,1
Cc1ccnc(NC(c2cccnc2)c2ccc3cccnc3c2O)c1 (stereo not given),-25,33,1,98*,u,17
O=C(CCC1CCCN(C(=O)Cn2cnnn2)C1)NCc1ccccc1F (stereo not given),x,-5,x,-6,-3,2
FC(F)(F)c1cccc(N2CCN(Cc3cccnc3)CC2)c1,2,-3,30,88*,-2,46
CCN(CC)CCNc1ccc(CO)c2sc3ccccc3c(=O)c12,40,47,32,100*,-5,64*
Cc1ccccc1OCC(=O)N/N=C/c1ccc(Sc2nc3ccccc3s2)o1,-7,8,21,7,23,10
CCCCn1c2c(c(=N)c3ccccc31)CCC2,46,27,3,x,1,21
COc1ccc2nc3sc(C(=O)NCCCN4CCc5ccccc5C4)cc3cc2c1,-9,-12,5,100*,7,12
